# Measurements collected from several papers.
# Lines come from different studies, so protocols differ.
# Observed: metabolic stability
SMILES,test system,conditions,measurement,value
Cc1nc([C@@](C)(CC2CC2)NC(=O)c2cc(OCC(F)(F)F)c(C3CC3)cn2)no1,"mouse, hepatocytes",,hepatocyte CLint,27 µL/min/10⁶ cells
Cc1cc(C)nc(Nc2ncc(C(=O)NCCc3c(C)[nH]c4ccccc34)cn2)c1,"mouse, liver microsomes",1 µM,microsomal CLint,148 µL/min/mg
Cc1cc(Cl)c(Cl)cc1NC(=O)c1ccc(N2CCNCC2)c(C#N)c1,"CD-1 mouse, liver microsomes","1 µM, 1 h, pH 7.4",scaled CLint,1.74 L/h/kg
NC(=O)[C@@H]1CC(F)(F)CN1C(=O)c1ccc(N2CC(F)(F)C2)c(OCC2CC2)n1,"mouse, hepatocytes",,hepatocyte CLint,59 µL/min/10⁶ cells
C[C@H]1COCCN1c1nc(NCc2cccnc2C(F)(F)F)c2cccnc2n1,"mouse, hepatocytes",,hepatocyte CLint,8.9 µL/min/10⁶ cells
Cc1ccc(F)c2cc(C(=O)N[C@@H]3CCC[C@H](N4CC[C@H](N(C)S(C)(=O)=O)C4)C3)[nH]c12,"mouse, hepatocytes","0.5 µM, 1 h",scaled CLint,43.3 L/h/kg
Cc1nc2c(=O)n(C)c(=O)nc-2n(C)n1,"mouse, liver microsomes",,microsomal CLint,< 7.4 µL/min/mg
Cc1ncc2n1-c1ccc(Cl)cc1C(c1ccccc1F)=NC2,"male CD-1 mouse, liver microsomes",1 µM,microsomal CLint,> 250 µL/min/mg
